Article PMC3711763 (The Journal of neuroscience : the official journal of the …, 2013)
Read-outs that look alike come from different tables or passages of the source.

Legend:
[1] = tested on: 5-HT2CR–PTEN complex in VTA; assay: co-IP of 5-HT2CR–PTEN complex in rat VTA after systemic administration; type: in vivo; settings: 10 μmol/kg, i.p., killed 5 min later, relative to vehicle (saline)
male Sprague Dawley rats [2] = assay: spontaneous locomotor activity; type: in vivo, rat; settings: i.p.
male Sprague Dawley rats [3] = assay: 1-choice serial reaction time; type: in vivo, rat; settings: i.p.; for number of reinforcers earned (combination study) / premature responses (combination study): alone or combined; for % Accuracy / % Omissions / Latency to start / Response latency / Time to finish: mean ± SEM
Method in brief: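 Male Sprague Dawley rats (225–325 g) were housed two per cage and food-restricted to 90% of free-feeding weight. They were trained until stable: >80% accuracy and <20% omissions for five consecutive sessions at the final stage (0.5 s stimulus, 5 s limited hold, 5 s ITI), with <15% variability. Test compound or saline vehicle was given i.p. 15 min pre-session. Data were analysed by one-way repeated-measures ANOVA with Dunnett's test versus saline.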

5-HT2AR = 5-HT2AR (Homo sapiens, UniProt P28223); assay: intracellular calcium release in 5-HT2AR–CHO cells; type: cell-based; settings: for Cai2+ release, peptide alone, in 5-HT2AR–CHO cells: 15 min, peptide alone (data not shown); for effect on 5-HT-mediated Cai2+ release in 5-HT2AR–CHO cells: 15 min preincubation, 10 nM 5-HT
Sequence of 5-HT2AR (P28223 whole entry): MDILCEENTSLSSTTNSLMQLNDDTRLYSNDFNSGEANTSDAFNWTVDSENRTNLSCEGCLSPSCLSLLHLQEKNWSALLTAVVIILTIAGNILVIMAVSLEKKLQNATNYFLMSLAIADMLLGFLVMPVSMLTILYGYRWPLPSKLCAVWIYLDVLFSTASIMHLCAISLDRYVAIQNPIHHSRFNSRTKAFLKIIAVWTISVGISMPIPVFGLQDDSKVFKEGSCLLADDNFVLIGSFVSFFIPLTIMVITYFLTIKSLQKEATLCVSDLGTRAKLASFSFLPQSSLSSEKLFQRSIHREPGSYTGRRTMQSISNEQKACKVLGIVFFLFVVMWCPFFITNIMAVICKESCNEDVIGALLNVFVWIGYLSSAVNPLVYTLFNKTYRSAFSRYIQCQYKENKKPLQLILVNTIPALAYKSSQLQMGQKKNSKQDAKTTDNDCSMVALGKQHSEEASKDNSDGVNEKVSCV

circular dichroism = type: physicochemical; settings: in water; 3L4F 300 μM, 3L4F-F1 100 and 300 μM; three independent trials
5-HT2CR = settings: for Cai2+ release, peptide alone (unstimulated): no agonist, fluorescence; for effect on 5-HT-evoked Cai2+ release: ANOVA main effect
[4] = tested on: impulsive action in the 5-CSRT task; settings: cited from earlier work
[5] = tested on: 5-HT2CR and PTEN protein expression, 5-HT2CR–CHO cells; assay: Western blot of protein expression in 5-HT2CR–CHO cells; type: cell-based, human 5-HT2CR; CHO cells; settings: 1 pM, 15 min preincubation
Method in brief: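 Cells were rinsed in ice-cold Krebs' solution, pelleted, and homogenized in HEPES/EDTA/EGTA/DTT buffer containing protease and phosphatase inhibitors. The membrane pellet from differential centrifugation was resuspended in buffer with 400 mM NaCl and 0.5% NP-40. Protein was quantified by BCA, reduced and heated at 70°C for 20 min, run on 4–12% Bis-Tris SDS-PAGE and transferred to PVDF. Blots were probed with primary antibody overnight and secondary for 45 min, then read by infrared imaging.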

[6] = 1 μmol/kg, versus saline, p < 0.05
[7] = TAT–3L4F 0.1 μmol/kg, WAY163909 1 mg/kg, alone or combined
[8] = TAT–3L4F 0.1 μmol/kg, WAY163909 1 mg/kg, alone or combined, p < 0.05
[9] = TAT–3L4F 0.3 μmol/kg, WAY163909 0.1 mg/kg, versus saline
[10] = TAT–3L4F 0.3 μmol/kg, combination study
[11] = 15 min preincubation, Calcium 4 dye
[12] = 0.5 and 1 mg/kg, versus saline, p < 0.05
[13] = WAY163909 0.1 mg/kg, combination study
[14] = 15 min preincubation, 1 nM 5-HT

Compound: Ac-YGRKKRRQRRRPNPDQKPRRKKKEKR-NH2 [rat TAT–3L4F]
- intensity of PTEN immunoreactive band after IP for 5-HT2CR, VTA [1]: attenuated relative to vehicle (saline) treatment
- effect across multiple activity measures (male Sprague Dawley rats [2]; 0.1 μmol/kg, alone): ineffective across multiple activity measures
- horizontal ambulation, 5-min bins (male Sprague Dawley rats [2]; 1 μmol/kg, 15 min before test, versus saline, p < 0.05): significantly reduced horizontal ambulation versus saline at 5, 10, and 15 min
- total horizontal ambulation, 70 min (male Sprague Dawley rats [2]; [6]): significantly reduced total horizontal ambulation versus saline
- total peripheral ambulation, 70 min (male Sprague Dawley rats [2]; [6]): significantly reduced peripheral ambulation versus saline
- central ambulation, 5-min bins (male Sprague Dawley rats [2]; 0.1 or 1 μmol/kg): No main effect of treatment
- vertical activity, 5-min bins (male Sprague Dawley rats [2]; 0.1 or 1 μmol/kg): No main effect of treatment
- total vertical activity, 70 min (combination study) (male Sprague Dawley rats [2]; [7]): No main effect of treatment was observed for vertical activity
- vertical activity, 5-min bins (combination study) (male Sprague Dawley rats [2]; [7]): No main effect of treatment
- total central ambulation, 70 min (combination study) (male Sprague Dawley rats [2]; [8]): but not either ligand alone
- number of reinforcers earned (combination study) (male Sprague Dawley rats [3]; [9]): Neither 0.3 μmol/kg TAT–3L4F nor 0.1 mg/kg WAY163909 alone altered the number of reinforcers earned versus saline
- premature responses (combination study) (male Sprague Dawley rats [3]; [9]): Neither 0.3 μmol/kg TAT–3L4F nor 0.1 mg/kg WAY163909 alone altered premature responses
- % Accuracy (male Sprague Dawley rats [3]; [10]): 98.69 ± 0.6%
- % Omissions (male Sprague Dawley rats [3]; [10]): 4.77 ± 1.0%
- Latency to start (male Sprague Dawley rats [3]; [10]): 1.00 ± 0.6 s
- Response latency (male Sprague Dawley rats [3]; [10]): 2.19 ± 0.2 s
- Time to finish (male Sprague Dawley rats [3]; [10]): 875.10 ± 15.3 s

Compound: Ac-PNQDQNAR-NH2 [3L4F-F1]
- Cai2+ release, peptide alone, in 5-HT2AR–CHO cells (5-HT2AR): did not induce Cai2+ release
- effect on 5-HT-mediated Cai2+ release in 5-HT2AR–CHO cells (5-HT2AR): did not induce Cai2+ release or alter Cai2+ release evoked by 10 nM 5-HT
- CD signal at 222 nm (circular dichroism): shallow inflection point at 222 nm
- α-helix content by CD (circular dichroism): 10–30%
- Cai2+ release, peptide alone (unstimulated) (5-HT2CR; [11]): did not induce Cai2+ release
- concentrations that significantly increased Cai2+ release versus 1 nM 5-HT (5-HT2CR; 15 min preincubation, 1 nM 5-HT, Calcium 4 dye, FlexStation3, p < 0.05): 10 ^−13 to 10 ^−9 M

Compound: c1cc2c3c(c1)[C@H]1CCC[C@H]1N3CCNC2 [WAY163909, (7bR, 10aR)-1,2,3,4,8,9,10,10a-octa-hydro-7bH-cyclopenta-(b)(1,4)diazepino (6,7,1hi)indole]
- total vertical activity, 70 min (combination study) (male Sprague Dawley rats [2]; [7]): No main effect of treatment was observed for vertical activity
- vertical activity, 5-min bins (combination study) (male Sprague Dawley rats [2]; [7]): No main effect of treatment
- central ambulation, 5-min bins (combination study) (male Sprague Dawley rats [2]; [8]): significantly reduced central ambulation versus saline at 10 min
- peripheral ambulation, 5-min bins (combination study) (male Sprague Dawley rats [2]; [8]): significantly reduced peripheral ambulation versus saline at 5 and 10 min
- total central ambulation, 70 min (combination study) (male Sprague Dawley rats [2]; [8]): but not either ligand alone
- total horizontal ambulation, 70 min (combination study) (male Sprague Dawley rats [2]; TAT–3L4F 0.1 μmol/kg, WAY163909 1 mg/kg, alone or combined, versus saline): neither ligands tested alone at chosen doses altered total horizontal ambulation
- % Accuracy (male Sprague Dawley rats [3]; 0.05 mg/kg): 100.52 ± 0.4%
- % Omissions (male Sprague Dawley rats [3]; 0.05 mg/kg): 6.23 ± 1.1%
- Latency to start (male Sprague Dawley rats [3]; 0.05 mg/kg): 0.69 ± 0.2 s
- Response latency (male Sprague Dawley rats [3]; 0.05 mg/kg): 2.75 ± 0.4 s
- Time to finish (male Sprague Dawley rats [3]; 0.05 mg/kg): 933.62 ± 29.4 s
- % Accuracy (male Sprague Dawley rats [3]; 0.1 mg/kg, dose-response study): 100.72 ± 0.5%
- % Omissions (male Sprague Dawley rats [3]; 0.1 mg/kg, dose-response study): 5.40 ± 0.9%
- Latency to start (male Sprague Dawley rats [3]; 0.1 mg/kg, dose-response study): 1.13 ± 0.2 s
- Response latency (male Sprague Dawley rats [3]; 0.1 mg/kg, dose-response study): 2.57 ± 0.2 s
- Time to finish (male Sprague Dawley rats [3]; 0.1 mg/kg, dose-response study): 923.55 ± 16.5 s
- % Accuracy (male Sprague Dawley rats [3]; 0.2 mg/kg): 100.15 ± 0.7%
- % Omissions (male Sprague Dawley rats [3]; 0.2 mg/kg): 6.26 ± 1.6%
- Latency to start (male Sprague Dawley rats [3]; 0.2 mg/kg): 0.85 ± 0.2 s
- Response latency (male Sprague Dawley rats [3]; 0.2 mg/kg): 2.84 ± 0.4 s
- Time to finish (male Sprague Dawley rats [3]; 0.2 mg/kg): 941.12 ± 34.9 s
- % Accuracy (male Sprague Dawley rats [3]; 0.5 mg/kg): 100.61 ± 0.4%
- % Omissions (male Sprague Dawley rats [3]; 0.5 mg/kg): 5.85 ± 0.9%
- Latency to start (male Sprague Dawley rats [3]; 0.5 mg/kg): 0.62 ± 0.1 s
- Response latency (male Sprague Dawley rats [3]; 0.5 mg/kg): 2.54 ± 0.2 s
- Time to finish (male Sprague Dawley rats [3]; 0.5 mg/kg): 926.23 ± 17.3 s
- % Accuracy (male Sprague Dawley rats [3]; 1 mg/kg): 101.48 ± 0.6%
- % Omissions (male Sprague Dawley rats [3]; 1 mg/kg): 8.94 ± 0.7%
- Latency to start (male Sprague Dawley rats [3]; 1 mg/kg): 1.11 ± 0.2 s
- Response latency (male Sprague Dawley rats [3]; 1 mg/kg): 3.06 ± 0.4 s
- Time to finish (male Sprague Dawley rats [3]; 1 mg/kg): 981.14 ± 33.7 s
- number of reinforcers earned (male Sprague Dawley rats [3]; [12]): increased the number of reinforcers earned versus saline
- premature responses (male Sprague Dawley rats [3]; [12]): decreased premature responses versus saline
- number of reinforcers earned (combination study) (male Sprague Dawley rats [3]; [9]): Neither 0.3 μmol/kg TAT–3L4F nor 0.1 mg/kg WAY163909 alone altered the number of reinforcers earned versus saline
- premature responses (combination study) (male Sprague Dawley rats [3]; [9]): Neither 0.3 μmol/kg TAT–3L4F nor 0.1 mg/kg WAY163909 alone altered premature responses
- % Accuracy (male Sprague Dawley rats [3]; [13]): 100.21 ± 0.8%
- % Omissions (male Sprague Dawley rats [3]; [13]): 5.45 ± 1.0%
- Latency to start (male Sprague Dawley rats [3]; [13]): 1.11 ± 0.3 s
- Response latency (male Sprague Dawley rats [3]; [13]): 2.83 ± 0.5 s
- Time to finish (male Sprague Dawley rats [3]; [13]): 948.78 ± 37.7 s
- additional measures of task performance (male Sprague Dawley rats [3]; accuracy, motivation, motility indices): did not alter additional measures of task performance, including accuracy, motivation, or motility indices
- impulsive action by premature responses in the 5-CSRT task ([4]; ref Navarra et al., 2008): potently suppress

Compound: Ac-RRKKKERR-NH2 [3L4F-F3]
- Cai2+ release, peptide alone, in 5-HT2AR–CHO cells (5-HT2AR): did not induce Cai2+ release
- effect on 5-HT-mediated Cai2+ release in 5-HT2AR–CHO cells (5-HT2AR): did not induce Cai2+ release or alter Cai2+ release evoked by 10 nM 5-HT
- Cai2+ release, peptide alone (unstimulated) (5-HT2CR; [11]): did not induce Cai2+ release
- effect on 5-HT-evoked Cai2+ release (5-HT2CR; [14]): No main effect

Compound: Ac-QNARRRKK-NH2 [3L4F-F2]
- Cai2+ release, peptide alone, in 5-HT2AR–CHO cells (5-HT2AR): did not induce Cai2+ release
- effect on 5-HT-mediated Cai2+ release in 5-HT2AR–CHO cells (5-HT2AR): did not induce Cai2+ release or alter Cai2+ release evoked by 10 nM 5-HT
- Cai2+ release, peptide alone (unstimulated) (5-HT2CR; [11]): did not induce Cai2+ release
- effect on 5-HT-evoked Cai2+ release (5-HT2CR; [14]): No main effect

Compound: Ac-PNQDQNARRRKKKERR-NH2 [3L4F]
- membrane protein expression levels of 5-HT2CR or PTEN [5]: unchanged
- Cai2+ release, peptide alone, in 5-HT2AR–CHO cells (5-HT2AR): nor did it alter Cai2+ release when tested alone
- effect on 5-HT-mediated Cai2+ release in 5-HT2AR–CHO cells (5-HT2AR): did not potentiate 5-HT-mediated (10 nM) Cai2+ release
- CD signal at 222 nm (circular dichroism): clear inflection point at 222 nm
- α-helix content by CD (circular dichroism): < 50%
- cellular entry without TAT conjugation (5-HT2CR): TAT conjugation is not necessary for cellular entry
- Emax of 5-HT-evoked Cai2+ release in presence of peptide (5-HT2CR; 1 pM peptide, 15 min, 5-HT concentration response, p < 0.05): 120.7 % of maximal response for 5-HT
- Cai2+ release, peptide alone (unstimulated) (5-HT2CR; [11]): did not alter unstimulated Cai2+ release

Compound: Cc1cc2c(cc1Cl)N(C(=O)Nc1ccc(Oc3cccnc3C)nc1)CC2.Cl.Cl [SB242084, 6-chloro-5-methyl-1-((2-(2-methylpyrid-3-yloxy)pyrid-5-yl)carbamoyl)indoline dihydrochloride]
- impulsive action by premature responses in the 5-CSRT task ([4]; ref Winstanley et al., 2004b, Fletcher et al., 2007): increase impulsive action
